Measurements as given in ChEMBL document CHEMBL1671686, “Carbapenem-resistant KPC-2-producing Escherichia coli in a Tel Aviv Medical Center, 2005 to 2008” (2010).
In brackets after ≈: the same amount, converted by molar mass.

How the values were obtained:
Format in all cases: functional
[1] = test system: Escherichia coli; experiment: Antimicrobial activity against Escherichia coli isolate 547T expressing beta-lactamase KPC2 and PFGE cluster 4 isolated from blood of patient by Etest
Procedure, shortened: (§1)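 Transformant strains. Plasmids purified from the clinical isolates were electroporated into E. coli DH10B. Transformants were selected on LB agar with 100 μg/ml ampicillin, and colonies were PCR-screened for blaKPC before susceptibility testing.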

[2] = test system: Escherichia coli; experiment: Antimicrobial activity against Escherichia coli isolate 386T expressing beta-lactamase KPC2, OXA-9 and PFGE cluster 1 isolated from wound of patient by Etest; procedure, shortened: as §1
[3] = test system: Escherichia coli; experiment: Antimicrobial activity against Escherichia coli isolate 360 expressing beta-lactamase KPC2, CTX-M-15, OXA-9, TEM and PFGE cluster 1 isolated from urine of patient by Etest
[4] = test system: Escherichia coli; experiment: Antimicrobial activity against Escherichia coli isolate 543T expressing beta-lactamase KPC2 and PFGE cluster 4 isolated from synovial fluid of patient by Etest; procedure, shortened: as §1
[5] = test system: Escherichia coli; experiment: Antimicrobial activity against Escherichia coli isolate 339 expressing beta-lactamase KPC2, TEM and PFGE cluster 5 isolated from peritoneal fluid of patient by Etest
[6] = test system: Escherichia coli; experiment: Antimicrobial activity against Escherichia coli DH10B by Etest; conditions: K-12 DH10B
[7] = test system: Escherichia coli; experiment: Antimicrobial activity against Escherichia coli isolate 543 expressing beta-lactamase KPC2, CTX-M-15, TEM and PFGE cluster 4 isolated from synovial fluid of patient by Etest
[8] = test system: Escherichia coli; experiment: Antimicrobial activity against Escherichia coli isolate 157T expressing beta-lactamase KPC2 and PFGE cluster 3 isolated from urine of patient by Etest; procedure, shortened: as §1
[9] = test system: Escherichia coli; experiment: Antimicrobial activity against Escherichia coli isolate 339T expressing beta-lactamase KPC2 and PFGE cluster 5 isolated from peritoneal fluid of patient by Etest; procedure, shortened: as §1
[10] = test system: Escherichia coli; experiment: Antimicrobial activity against Escherichia coli isolate 360T expressing beta-lactamase KPC2, OXA-9 and PFGE cluster 1 isolated from urine of patient by Etest; procedure, shortened: as §1
[11] = test system: Escherichia coli; experiment: Antimicrobial activity against Escherichia coli isolate 329 expressing beta-lactamase KPC2, CTX-M-2, TEM and PFGE cluster 2 isolated from blood of patient by Etest
[12] = test system: Escherichia coli; experiment: Antimicrobial activity against Escherichia coli isolate 544 expressing beta-lactamase KPC2, TEM and PFGE cluster 4 isolated from abscess of patient by Etest
[13] = test system: Escherichia coli; experiment: Antimicrobial activity against Escherichia coli isolate 386 expressing beta-lactamase KPC2, CTX-M-15, OXA-9, TEM and PFGE cluster 1 isolated from wound of patient by Etest
[14] = test system: Escherichia coli; experiment: Antimicrobial activity against Escherichia coli isolate 329T expressing beta-lactamase KPC2 and PFGE cluster 2 isolated from blood of patient by Etest; procedure, shortened: as §1
[15] = test system: Escherichia coli; experiment: Antimicrobial activity against Escherichia coli isolate 547 expressing beta-lactamase KPC2, TEM and PFGE cluster 4 isolated from blood of patient by Etest
[16] = test system: Escherichia coli; experiment: Antimicrobial activity against Escherichia coli isolate 1679 expressing beta-lactamase KPC2, SHV-12, TEM and PFGE cluster 6 isolated from peritoneal fluid of patient by Etest
[17] = test system: Escherichia coli; experiment: Antimicrobial activity against Escherichia coli isolate 540 expressing beta-lactamase KPC2, TEM and PFGE cluster 4 isolated from synovial fluid of patient by Etest
[18] = test system: Escherichia coli; experiment: Antimicrobial activity against Escherichia coli isolate 157 expressing beta-lactamase KPC2, CTX-M-15, TEM and PFGE cluster 3 isolated from urine of patient by Etest
[19] = test system: Escherichia coli; experiment: Antimicrobial activity against Escherichia coli isolate 1679T expressing beta-lactamase KPC2, TEM and PFGE cluster 6 isolated from peritoneal fluid of patient by Etest; procedure, shortened: as §1
[20] = test system: Escherichia coli; experiment: Antimicrobial activity against Escherichia coli isolate 360T expressing beta-lactamase KPC2, OXA-9 and PFGE cluster 1 isolated from urine of patient by agar dilution method; procedure, shortened: as §1
[21] = test system: Escherichia coli; experiment: Antimicrobial activity against Escherichia coli isolate 386 expressing beta-lactamase KPC2, CTX-M-15, OXA-9, TEM and PFGE cluster 1 isolated from wound of patient by agar dilution method
Procedure, shortened: (§2)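 Clinical carbapenem-resistant E. coli isolates collected Feb 2005–Oct 2008. Carbapenem MICs determined by agar dilution following CLSI protocols.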

[22] = test system: Escherichia coli; experiment: Antimicrobial activity against Escherichia coli isolate 544 expressing beta-lactamase KPC2, TEM and PFGE cluster 4 isolated from abscess of patient by agar dilution method
Procedure, shortened: (§3)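 Clinical carbapenem-resistant E. coli isolates from the hospital, February 2005 to October 2008. Carbapenem MICs were determined by agar dilution following CLSI protocols.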

[23] = test system: Escherichia coli; experiment: Antimicrobial activity against Escherichia coli isolate 157 expressing beta-lactamase KPC2, CTX-M-15, TEM and PFGE cluster 3 isolated from urine of patient by agar dilution method; conditions: isolate 157, Urine; procedure, shortened: as §2
[24] = test system: Escherichia coli; experiment: Antimicrobial activity against Escherichia coli isolate 547T expressing beta-lactamase KPC2 and PFGE cluster 4 isolated from blood of patient by agar dilution method; procedure, shortened: as §1
[25] = test system: Escherichia coli; experiment: Antimicrobial activity against Escherichia coli isolate 339 expressing beta-lactamase KPC2, TEM and PFGE cluster 5 isolated from peritoneal fluid of patient by agar dilution method; procedure, shortened: as §3
[26] = test system: Escherichia coli; experiment: Antimicrobial activity against Escherichia coli isolate 329 expressing beta-lactamase KPC2, CTX-M-2, TEM and PFGE cluster 2 isolated from blood of patient by agar dilution method; procedure, shortened: as §3
[27] = test system: Escherichia coli; experiment: Antimicrobial activity against Escherichia coli isolate 543T expressing beta-lactamase KPC2 and PFGE cluster 4 isolated from synovial fluid of patient by agar dilution method; procedure, shortened: as §1
[28] = test system: Escherichia coli; experiment: Antimicrobial activity against Escherichia coli isolate 360 expressing beta-lactamase KPC2, CTX-M-15, OXA-9, TEM and PFGE cluster 1 isolated from urine of patient by agar dilution method; conditions: isolate 360, Urine; procedure, shortened: as §2
[29] = test system: Escherichia coli; experiment: Antimicrobial activity against Escherichia coli isolate 1679T expressing beta-lactamase KPC2, TEM and PFGE cluster 6 isolated from peritoneal fluid of patient by agar dilution method; procedure, shortened: as §1
[30] = test system: Escherichia coli; experiment: Antimicrobial activity against Escherichia coli isolate 543 expressing beta-lactamase KPC2, CTX-M-15, TEM and PFGE cluster 4 isolated from synovial fluid of patient by agar dilution method; procedure, shortened: as §3
[31] = test system: Escherichia coli; experiment: Antimicrobial activity against Escherichia coli isolate 329T expressing beta-lactamase KPC2 and PFGE cluster 2 isolated from blood of patient by agar dilution method; procedure, shortened: as §1
[32] = test system: Escherichia coli; experiment: Antimicrobial activity against Escherichia coli isolate 157T expressing beta-lactamase KPC2 and PFGE cluster 3 isolated from urine of patient by agar dilution method; procedure, shortened: as §1
[33] = test system: Escherichia coli; experiment: Antimicrobial activity against Escherichia coli isolate 540 expressing beta-lactamase KPC2, TEM and PFGE cluster 4 isolated from synovial fluid of patient by agar dilution method; procedure, shortened: as §3
[34] = test system: Escherichia coli; experiment: Antimicrobial activity against Escherichia coli isolate 339T expressing beta-lactamase KPC2 and PFGE cluster 5 isolated from peritoneal fluid of patient by agar dilution method; procedure, shortened: as §1
[35] = test system: Escherichia coli; experiment: Antimicrobial activity against Escherichia coli isolate 1679 expressing beta-lactamase KPC2, SHV-12, TEM and PFGE cluster 6 isolated from peritoneal fluid of patient by agar dilution method; procedure, shortened: as §3
[36] = test system: Escherichia coli; experiment: Antimicrobial activity against Escherichia coli isolate 386T expressing beta-lactamase KPC2, OXA-9 and PFGE cluster 1 isolated from wound of patient by agar dilution method; procedure, shortened: as §1
[37] = test system: Escherichia coli; experiment: Antimicrobial activity against Escherichia coli isolate 547 expressing beta-lactamase KPC2, TEM and PFGE cluster 4 isolated from blood of patient by agar dilution method; procedure, shortened: as §2

With COLISTIN the MIC [1] was 0.047 µg/mL, the MIC [2] was 0.047 µg/mL and the MIC [3] was 0.19 µg/mL. It also gave an MIC [4] of 0.047 µg/mL, an MIC [5] of 0.125 µg/mL and an MIC [6] of 0.047 µg/mL. It also gave an MIC [7] of 0.125 µg/mL, an MIC [8] of 0.047 µg/mL and an MIC [9] of 0.047 µg/mL. It also gave an MIC [10] of 0.094 µg/mL, an MIC [11] of 0.19 µg/mL and an MIC [12] of 0.19 µg/mL. It also gave an MIC [13] of 0.125 µg/mL, an MIC [14] of 0.047 µg/mL and an MIC [15] of 0.19 µg/mL. For the same compound, the MIC [16] was 0.38 µg/mL, the MIC [17] was 0.125 µg/mL and the MIC [18] was 0.125 µg/mL. The MIC [19] was 0.047 µg/mL.
In the case of `C[C@@H](O)[C@H]1C(=O)N2C(C(=O)O)=C(S[C@@H]3CN[C@H](CNS(N)(=O)=O)C3)[C@H](C)[C@H]12` [DORIPENEM], the MIC [20] is reported as < 0.5 µg/mL, the MIC [21] is reported as 1 µg/mL (≈ 2.38 µM) and the MIC [22] is reported as 1 µg/mL (≈ 2.38 µM). For the same compound, the MIC [23] was 2 µg/mL (≈ 4.76 µM), the MIC [24] was < 0.5 µg/mL and the MIC [25] was 1 µg/mL (≈ 2.38 µM). The MIC [26] was 4 µg/mL (≈ 9.51 µM), the MIC [27] was < 0.5 µg/mL and the MIC [28] was 1 µg/mL (≈ 2.38 µM). It also gave an MIC [29] of 0.5 µg/mL (≈ 1.19 µM), an MIC [30] of 2 µg/mL (≈ 4.76 µM) and an MIC [31] of 1 µg/mL (≈ 2.38 µM). The MIC [32] was 1 µg/mL (≈ 2.38 µM), the MIC [33] was 1 µg/mL (≈ 2.38 µM) and the MIC [6] was < 0.5 µg/mL. The MIC [34] was 0.5 µg/mL (≈ 1.19 µM), the MIC [35] was 8 µg/mL (≈ 19 µM) and the MIC [36] was < 0.5 µg/mL. For the same compound, the MIC [37] was < 0.5 µg/mL.
